# Reference: ChEMBL document CHEMBL1148398, “Design, synthesis, and biological evaluation of thio-containing compounds with serum HDL-cholesterol-elevating properties” (2004)
# What was measured:
# [1] = system: Cricetinae gen. sp.; test: Effect of compound on liver weight in 1st group of cholesterol-fed male hamsters at 3 mg/kg/day after 14 days of treatment; type: functional
# Outline: (§1)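 Male Syrian Golden hamsters, 90–100 g, fed chow plus 0.25% cholesterol for 2 weeks before and throughout dosing. Compound suspended in 2% Tween 80 in saline, given by oral gavage for 14 days; vehicle controls. Fasted 4 h, last dose 2 h before sacrifice, then weighed and blood and liver collected. Liver enzymes read on a clinical analyzer. Six per group, mean ± SEM.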
# [2] = system: Cricetinae gen. sp.; test: Effect of compound on liver weight in 2nd group of cholesterol-fed male hamsters at 10 mg/kg/day after 14 days of treatment; type: functional; outline: as §1
# [3] = system: Rattus norvegicus; test: Effect of compound on gain in body weight in 3rd group of normal chow-fed male rats after a dose of 5 mg/kg/day; type: functional
# Outline: (§2)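 Male Sprague–Dawley CD rats (60–80 g) on standard chow under a reversed 12 h light/dark cycle. Compound was suspended in 1.3% Tween 80/0.25% CMC and given as a single daily oral gavage dose for 4 days. Rats were fasted overnight and killed 24 h after the last dose. Serum ALT, AST, ALKP and LDH were read on a clinical analyzer. Weight gain was start versus end weight. Mean ± SEM, n = 6.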
# [4] = system: Rattus norvegicus; test: Percent change in total plasma cholesterol following oral administration of compound in normal chow-fed rats at 100 mg/kg/day for 4 days; type: functional
# Outline: (§3)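 Chow-fed male Sprague–Dawley CD rats, 60–80 g, gavaged 100 mg/kg/day for 4 days in 1.3% Tween 80/0.25% CMC. Fasted overnight, bled 24 h after the last dose. Total cholesterol and glycerol-blanked triglycerides read enzymatically; lipoproteins by FPLC with cholesterol per fraction. % change versus control; six per group, p < 0.05.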
# [5] = system: Rattus norvegicus; test: Percent change in low-density lipoprotein cholesterol following oral administration of compound in normal chow-fed rats at 100 mg/kg/day for 4 days; type: functional; outline: as §3
# [6] = system: Rattus norvegicus; test: Effect of compound on alanine aminotransferase (ALT) levels in 2nd group of normal chow-fed male rats after a dose of 2 mg/kg/day; type: functional, organism-based; outline: as §2
# [7] = system: Rattus norvegicus; test: Effect of compound on alkaline phosphatase (ALKP) levels in 2nd group of normal chow-fed male rats after a dose of 2 mg/kg/day; type: functional, organism-based; outline: as §2
# [8] = system: Rattus norvegicus; test: Effect of compound on aspartate aminotransferase (AST) levels in 5th group of normal chow-fed male rats after a dose of 20 mg/kg/day; type: functional, organism-based; outline: as §2
# [9] = system: Rattus norvegicus; test: Effect of compound on relative liver weight in 1st group of normal chow-fed male rats after a dose of 1 mg/kg/day; type: functional
# Outline: (§4)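 Chow-fed male Sprague–Dawley CD rats, 60–80 g, dosed by oral gavage once daily for 4 days in 1.3% Tween 80/0.25% CMC. Fasted overnight and sacrificed 24 h after the last dose. Liver weight expressed as % of body weight at termination. Six per group, mean ± SEM.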
# [10] = system: Rattus norvegicus; test: Effect of compound on relative liver weight in 4th group of normal chow-fed male rats after a dose of 10 mg/kg/day; type: functional; outline: as §4
# [11] = system: Rattus norvegicus; test: Effect of compound on high-density lipoprotein cholesterol levels in 4th group of normal chow-fed male rats after a dose of 10 mg/kg/day; type: functional, organism-based
# [12] = system: Rattus norvegicus; test: Effect of compound on thyroxine levels in 3rd group of normal chow-fed male rats after a dose of 5 mg/kg/day; type: functional, organism-based
# Outline: (§5)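 Male Sprague–Dawley CD rats, 60–80 g, on standard chow with reverse 12 h light/dark cycle. One oral gavage dose daily for 4 days, suspended in 1.3% Tween 80 and 0.25% CMC. Fasted overnight; sacrificed 24 h after the last dose. Serum TC on clinical analyzer, lipoproteins by FPLC with cholesterol per fraction, T4 on analyzer. Mean ± SEM, six rats per group.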
# [13] = system: Rattus norvegicus; test: Effect of compound on thyroxine levels in 5th group of normal chow-fed male rats after a dose of 20 mg/kg/day; type: functional, organism-based; outline: as §5
# [14] = system: Rattus norvegicus; test: Effect of compound on thyroxine levels in 6th group of normal chow-fed male rats after a dose of 50 mg/kg/day; type: functional, organism-based; outline: as §5
# [15] = system: Rattus norvegicus; test: Effect of compound on total plasma cholesterol levels in 3rd group of normal chow-fed male rats after a dose of 5 mg/kg/day; type: functional, organism-based; outline: as §5
# [16] = system: Rattus norvegicus; test: Effect of compound on total plasma cholesterol levels in 7th group of normal chow-fed male rats after a dose of 100 mg/kg/day; type: functional, organism-based
# Outline: (§6)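 Male Sprague–Dawley CD rats (60–80 g) on Purina 5001 chow with a reverse 12 h light/dark cycle. Dosed once daily by oral gavage for 4 days, suspended in 1.3% Tween 80 / 0.25% CMC. Fasted overnight and bled 24 h after the last dose. Serum TC and glycerol-blanked TG measured enzymatically; VLDL-C by FPLC fractionation with cholesterol assay. n=6, mean ± SEM.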
# [17] = system: Rattus norvegicus; test: Effect of compound on triglyceride levels in 6th group of normal chow-fed male rats after a dose of 50 mg/kg/day; type: functional, organism-based; outline: as §6
# [18] = system: Rattus norvegicus; test: Effect of compound on triglyceride levels in 7th group of normal chow-fed male rats after a dose of 100 mg/kg/day; type: functional, organism-based; outline: as §6
# [19] = system: Rattus norvegicus; test: Effect of compound on very low-density lipoprotein cholesterol levels in 7th group of normal chow-fed male rats after a dose of 100 mg/kg/day; type: functional, organism-based; outline: as §6
# [20] = system: Rattus norvegicus; test: Effect of compound on very low-density lipoprotein cholesterol levels in 3rd group of normal chow-fed male rats after a dose of 5 mg/kg/day; type: functional, organism-based; outline: as §6
# [21] = system: Rattus norvegicus; test: Effect of compound on very low-density lipoprotein cholesterol levels in 5th group of normal chow-fed male rats after a dose of 20 mg/kg/day; type: functional, organism-based; outline: as §6
# [22] = system: Rattus norvegicus; test: Effect of compound on triglycerides level in 2nd group of normal chow-fed male rats after a dose of 2 mg/kg/day; type: functional, organism-based; outline: as §6
# [23] = system: Rattus norvegicus; test: Effect of compound on liver weight in 3rd group of normal chow-fed male rats after a dose of 5 mg/kg/day; type: functional
# Outline: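 Male Sprague–Dawley CD rats, 60–80 g, on chow with a reverse 12 h light/dark cycle. Given one oral gavage dose daily for 4 days, suspended in 1.3% Tween 80/0.25% CMC. Fasted overnight and sacrificed 24 h after the last dose for blood and liver. Serum liver enzymes read on a clinical analyzer. Six per group, mean ± SEM.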
# [24] = system: Cricetinae gen. sp.; test: Effect of compound on thyroxine levels in 3rd group of cholesterol-fed male hamsters at 30 mg/kg/day after 14 days of treatment; conditions: Mesocricetus auratus
# [25] = system: Cricetinae gen. sp.; test: Effect of compound on alkaline phosphatase (ALKP) levels in 1st group of cholesterol-fed male hamsters at 3 mg/kg/day after 14 days of treatment; conditions: Mesocricetus auratus
# [26] = system: Cricetinae gen. sp.; test: Effect of compound on alanine aminotransferase (ALT) levels in 1st group of cholesterol-fed male hamsters at 3 mg/kg/day after 14 days of treatment; conditions: Mesocricetus auratus
# [27] = system: Cricetinae gen. sp.; test: Effect of compound on aspartate aminotransferase (AST) levels in 3rd group of cholesterol-fed male hamsters at 30 mg/kg/day after 14 days of treatment; conditions: Mesocricetus auratus
# [28] = system: Cricetinae gen. sp.; test: Effect of compound on very low-density lipoprotein cholesterol levels in 3rd group of cholesterol-fed male hamsters at 30 mg/kg/day after 14 days of treatment; conditions: Mesocricetus auratus
smiles,measurement,setting,value
CCN1CC(=O)N(c2cc(Cl)ccc2C)C1=S,Liver weight,[1],9.58 g
same,Liver weight,[2],9.08 g
same,Body weight,[3],30.7 g
same,Change,[4],72.8%
same,Change,[5],9.6%
same,Level,[6],59 U l-1
same,Level,[7],373 U l-1
same,Level,[8],318 U l-1
same,Relative liver weight,[9],4.3%
same,Relative liver weight,[10],4.3%
same,Serum level,[11],61 mg/dL
same,Serum level,[12],4.23 µg/dL
same,Serum level,[13],4.05 µg/dL
same,Serum level,[14],3.47 µg/dL
same,Serum level,[15],62 mg/dL
same,Serum level,[16],118 mg/dL
same,Serum level,[17],14 mg/dL
same,Serum level,[18],12 mg/dL
same,Serum level,[19],5.7 mg/dL
same,Serum level,[20],3.9 mg/dL
same,Serum level,[21],5.3 mg/dL
same,Serum level,[22],15 mg/dL
same,Liver weight,[23],7.2 g
same,Serum level,[24],4.73 µg/dL
same,Level,[25],154 U l-1
same,Level,[26],182 U l-1
same,Level,[27],204 U l-1
same,Serum level,[28],91 mg/dL
